# From PMC2754219 (Obesity (Silver Spring, Md.), 2009)
# Key:
# [1] = format: in vivo, human; details: week 16; metreleptin 5 mg b.i.d. s.c.
# In short: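 Predose plasma leptin was measured at week 16 and expressed relative to enrollment concentration. Subjects received a leptin analogue at 5mg b.i.d. s.c., alone or with an amylin analogue at 360 μg b.i.d., each injected separately 15 min before morning and evening meals. Analysis covered the evaluable population; values are mean ± s.e.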
# [2] = system: obese or overweight subjects; format: in vivo, human
# [3] = system: nonleptin-deficient obesity; details: doses up to twofold those used in this study; and data on file, Amylin Pharmaceuticals, Inc.; cited from earlier work
# [4] = system: obese or overweight subjects; experiment: Clinical study: treatment-emergent adverse events, tolerability and withdrawals
# [5] = system: obese or overweight subjects; experiment: Clinical study: fasting lipoprotein and glycemic control parameters; format: in vivo, human; details: enrollment to week 16, evaluable population, mean ± s.e., SEM
# In short: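 Fasting glucose, insulin, lipids and HOMA-IR were taken as change from enrollment to week 16 after the 4-week amylin analogue lead-in with a 40% caloric-deficit diet. This was followed by randomized s.c. b.i.d. leptin analogue, amylin analogue, or both, and advice to keep a 20% caloric deficit. Evaluable subjects had completed week 16; values are mean ± s.e.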
# [6] = evaluable population, LS mean ± s.e., SEM
# [7] = ITT population, lead-in and postrandomization periods
substance,measurement,setting,value
Metreleptin: recombinant methyl-human leptin (metreleptin),Increase of predose leptin concentrations over enrollment concentrations,[1],13- to 16 fold
same,Overall rate of weight change,"[2]; day 1 to week 20, evaluable population, LS mean ± s.e., SEM",−0.16 ± 0.06 kg/week
same,"Rate of weight change, Day 1 to week 12",[2]; [6],−0.23 ± 0.06 kg/week
same,"Rate of weight change, Week 12 to week 20",[2]; [6],−0.02 ± 0.08 kg/week
same,"Weight loss, percent of initial body weight over 24 weeks","[2]; evaluable, rounded figures of the discussion",~ 8%
same,Weight loss in previous monotherapy trials,[3],failed to show significant weight loss
same,Back pain,[4]; [7],0 (0.0) n (%)
same,Constipation,[4]; [7],1 (3.7) n (%)
same,Diarrhea,[4]; [7],0 (0.0) n (%)
same,Headache,[4]; [7],2 (7.4) n (%)
same,Hypersensitivity,[4]; [7],2 (7.4) n (%)
same,Influenza,[4]; [7],1 (3.7) n (%)
same,Injection site adverse events,[4]; [7],18 (66.7) n (%)
same,Nasopharyngitis,[4]; [7],2 (7.4) n (%)
same,Nausea,[4]; [7],7 (25.9) n (%)
same,Streptococcal pharyngitis,[4]; [7],0 (0.0) n (%)
same,Vomiting,[4]; [7],2 (7.4) n (%)
same,"Withdrew during randomized treatment, reason: Adverse event","[4]; through week 20, randomized/ITT population",3 (11) n (%)
same,Change in HOMA-IR,[5],−0.10 ± 0.29
same,Change in insulin,[5]; fasting serum,−0.6 ± 1.1 μIU/ml
same,Change in HDL,[5]; fasting,1.7 ± 1.5 mg/dL
same,Change in LDL,[5]; fasting,1.1 ± 5.1 mg/dL
same,Change in blood glucose,[5]; fasting,0.7 ± 1.7 mg/dL
same,Change in total cholesterol,[5]; fasting,2.7 ± 5.8 mg/dL
same,Change in triglycerides,[5]; fasting,5.7 ± 13.5 mg/dL
